Source: the array DNA melting data of Ke et al. (doi:10.1101/2024.01.08.574731)

Legend:
[1] = folding enthalpy; higher = less favourable; fluorescence melt of hairpins on a sequencing array, two-state fit; settings: sodium 0.088 M
Summary of the method: (§1)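 In 50 mM Na-HEPES pH 8.0 containing 25 mM NaCl, hairpins from the library on a sequenced MiSeq flow cell were imaged for Cy3 fluorescence at 2.5 °C steps up to 60 °C, with Cy3 and quencher oligos annealed. After normalisation to pre-quench Cy3 and to control constructs, two-state fits with bootstrapping gave melting temperature and folding enthalpy. Four replicates were combined by inverse-variance weighting, and fitted temperatures were shifted up by 9.35 °C to match UV melts.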

[2] = melting temperature; fluorescence melt of hairpins on a sequencing array, two-state fit, raised by 9.35 °C to match UV melts; settings: sodium 0.088 M
Summary of the method: as §1

AAATGGAAACATTT (((((....)))))
folding enthalpy [1]: -9.49 kcal/mol
Tm [2]: 27.2 °C

AAGAGGAAACTCTT (((((....)))))
folding enthalpy [1]: -9.65 kcal/mol
Tm [2]: 28 °C

AAGCTGAAAAGCTT (((((....)))))
folding enthalpy [1]: -21.1 kcal/mol
Tm [2]: 49.3 °C

AAGGAGAAATCCTT (((((....)))))
folding enthalpy [1]: -8.61 kcal/mol
Tm [2]: 27.3 °C

ACAGAGAAATCTGT (((((....)))))
folding enthalpy [1]: -13.6 kcal/mol
Tm [2]: 32.7 °C

ACATTGAAAAATGT (((((....)))))
folding enthalpy [1]: -13.4 kcal/mol
Tm [2]: 32.9 °C

ACCCGGAAACGGGT (((((....)))))
folding enthalpy [1]: -19.5 kcal/mol
Tm [2]: 58.1 °C

ACCTGGAAACAGGT (((((....)))))
folding enthalpy [1]: -18.8 kcal/mol
Tm [2]: 51.1 °C

ACGAAGAAATTCGT (((((....)))))
folding enthalpy [1]: -18.1 kcal/mol
Tm [2]: 38 °C

ACTATGAAAATAGT (((((....)))))
folding enthalpy [1]: -11.8 kcal/mol
Tm [2]: 32.2 °C

ACTCTGAAAAGAGT (((((....)))))
folding enthalpy [1]: -17.4 kcal/mol
Tm [2]: 43.4 °C

ACTTGGAAACAAGT (((((....)))))
folding enthalpy [1]: -17.8 kcal/mol
Tm [2]: 38.4 °C

AGAACCCGAAAGGCTTCT ((((.((....)).))))
folding enthalpy [1]: -17.7 kcal/mol
Tm [2]: 33.6 °C

AGAATCAGAAATGGTTCT ((((.((....)).))))
folding enthalpy [1]: -26.5 kcal/mol
Tm [2]: 30.6 °C

AGAATCCGAAAGGCTTCT ((((.((....)).))))
folding enthalpy [1]: -27.3 kcal/mol
Tm [2]: 35.6 °C

AGACCGAAAGGTCT (((((....)))))
folding enthalpy [1]: -21.1 kcal/mol
Tm [2]: 68.6 °C

AGATGGAAACATCT (((((....)))))
folding enthalpy [1]: -19 kcal/mol
Tm [2]: 42.1 °C

AGCATGAAAATGCT (((((....)))))
folding enthalpy [1]: -22.2 kcal/mol
Tm [2]: 50 °C

AGCGAGAAATCGCT (((((....)))))
folding enthalpy [1]: -20.7 kcal/mol
Tm [2]: 53.7 °C

AGCGGGAAACCGCT (((((....)))))
folding enthalpy [1]: -19.1 kcal/mol
Tm [2]: 67.1 °C

AGGGGGAAACCCCT (((((....)))))
folding enthalpy [1]: -17.5 kcal/mol
Tm [2]: 53.5 °C

AGGGTGAAAACCCT (((((....)))))
folding enthalpy [1]: -19.3 kcal/mol
Tm [2]: 53.9 °C

AGGTTGAAAAACCT (((((....)))))
folding enthalpy [1]: -20.5 kcal/mol
Tm [2]: 45.6 °C

ATAACGAAAGTTAT (((((....)))))
folding enthalpy [1]: -15.2 kcal/mol
Tm [2]: 46.3 °C

ATACCGAAAGGTAT (((((....)))))
folding enthalpy [1]: -20.2 kcal/mol
Tm [2]: 52.2 °C

ATACGGAAACGTAT (((((....)))))
folding enthalpy [1]: -21.8 kcal/mol
Tm [2]: 43.5 °C

ATACTGAAAAGTAT (((((....)))))
folding enthalpy [1]: -12.3 kcal/mol
Tm [2]: 30.6 °C

ATCGAGAAATCGAT (((((....)))))
folding enthalpy [1]: -23.9 kcal/mol
Tm [2]: 39.5 °C

ATGAGGAAACTCAT (((((....)))))
folding enthalpy [1]: -17.6 kcal/mol
Tm [2]: 39.6 °C

ATGATGAAAATCAT (((((....)))))
folding enthalpy [1]: -15.2 kcal/mol
Tm [2]: 39.5 °C

ATGTTGAAAAACAT (((((....)))))
folding enthalpy [1]: -13 kcal/mol
Tm [2]: 37 °C

CAAAGGAAACTTTG (((((....)))))
folding enthalpy [1]: -16.2 kcal/mol
Tm [2]: 35 °C

CACATGAAAATGTG (((((....)))))
folding enthalpy [1]: -27.3 kcal/mol
Tm [2]: 47.9 °C

CACCAGAAATGGTG (((((....)))))
folding enthalpy [1]: -23.4 kcal/mol
Tm [2]: 50 °C

CACTCGAAAGAGTG (((((....)))))
folding enthalpy [1]: -24.4 kcal/mol
Tm [2]: 59.9 °C

CAGACGAAAGTCTG (((((....)))))
folding enthalpy [1]: -24.4 kcal/mol
Tm [2]: 61.9 °C

CATAGGAAACTATG (((((....)))))
folding enthalpy [1]: -14.3 kcal/mol
Tm [2]: 38.4 °C

CCAAAGAAATTTGG (((((....)))))
folding enthalpy [1]: -8.79 kcal/mol
Tm [2]: 30.9 °C

CCAAGGAAACTTGG (((((....)))))
folding enthalpy [1]: -20.3 kcal/mol
Tm [2]: 46 °C

CCAGTGAAAACTGG (((((....)))))
folding enthalpy [1]: -19.8 kcal/mol
Tm [2]: 50.8 °C

CCATGGAAACATGG (((((....)))))
folding enthalpy [1]: -23.2 kcal/mol
Tm [2]: 49.6 °C

CCCTGGAAACAGGG (((((....)))))
folding enthalpy [1]: -20 kcal/mol
Tm [2]: 56.9 °C

CCTTGGAAACAAGG (((((....)))))
folding enthalpy [1]: -15.7 kcal/mol
Tm [2]: 47.2 °C

CGAAAACGGAAACGTTCG (((..(((....))))))
folding enthalpy [1]: -19.8 kcal/mol
Tm [2]: 37 °C

CGAAACCGGAAACGGTCG (((..(((....))))))
folding enthalpy [1]: -14.9 kcal/mol
Tm [2]: 43.8 °C

CGAAACGGAAACGTATCG (((.(((....))).)))
folding enthalpy [1]: -30.8 kcal/mol
Tm [2]: 42.6 °C

CGAACCCGGAAACGGTCG (((..(((....))))))
folding enthalpy [1]: -13 kcal/mol
Tm [2]: 36.7 °C

CGAACGCGGAAACGCTCG (((..(((....))))))
folding enthalpy [1]: -17.2 kcal/mol
Tm [2]: 40.5 °C

CGAACGGAAACGTAATCG ((((((....)))..)))
folding enthalpy [1]: -8.82 kcal/mol
Tm [2]: 24.5 °C

CGAAGACGGAAACGTTCG (((..(((....))))))
folding enthalpy [1]: -13.8 kcal/mol
Tm [2]: 39 °C

CGAATACGGAAACGTTCG (((..(((....))))))
folding enthalpy [1]: -24.9 kcal/mol
Tm [2]: 34 °C

CGACACGGAAACGTCTCG (((.(((....))).)))
folding enthalpy [1]: -26.8 kcal/mol
Tm [2]: 35.9 °C

CGACAGCGGAAACGCTCG (((..(((....))))))
folding enthalpy [1]: -12.9 kcal/mol
Tm [2]: 40.3 °C

CGACATCGGAAACGATCG (((..(((....))))))
folding enthalpy [1]: -12.7 kcal/mol
Tm [2]: 34 °C

CGACCACGGAAACGTTCG (((..(((....))))))
folding enthalpy [1]: -12.3 kcal/mol
Tm [2]: 30.5 °C

CGACCGCGGAAACGCTCG (((..(((....))))))
folding enthalpy [1]: -11.2 kcal/mol
Tm [2]: 34 °C

CGACCGGAAACGGTCTCG ((((((....)))..)))
folding enthalpy [1]: -8.29 kcal/mol
Tm [2]: 38 °C

CGACGCGGAAACGCCTCG (((.(((....))).)))
folding enthalpy [1]: -23.9 kcal/mol
Tm [2]: 41.5 °C

CGACTCGGAAACGATTCG (((.(((....))).)))
folding enthalpy [1]: -41 kcal/mol
Tm [2]: 42.5 °C

CGACTGAAAAGTCG (((((....)))))
folding enthalpy [1]: -26.5 kcal/mol
Tm [2]: 58.5 °C

CGACTGCGGAAACGCTCG (((..(((....))))))
folding enthalpy [1]: -12.5 kcal/mol
Tm [2]: 32.7 °C

CGAGCGGAAACGCACTCG ((((((....)))..)))
folding enthalpy [1]: -15.8 kcal/mol
Tm [2]: 37.6 °C

CGAGCGGAAACGCGTTCG ((((((....)))..)))
folding enthalpy [1]: -12.6 kcal/mol
Tm [2]: 49.9 °C

CGAGTACGGAAACGTTCG (((..(((....))))))
folding enthalpy [1]: -20.4 kcal/mol
Tm [2]: 36.6 °C

CGAGTCGGAAACGATTCG (((.(((....))).)))
folding enthalpy [1]: -47.2 kcal/mol
Tm [2]: 50.4 °C

CGAGTGAAAACTCG (((((....)))))
folding enthalpy [1]: -24.6 kcal/mol
Tm [2]: 54.6 °C

CGATCCCGGAAACGGTCG (((..(((....))))))
folding enthalpy [1]: -19.9 kcal/mol
Tm [2]: 30.7 °C

CGATCCGGAAACGGGTCG (((.(((....))).)))
folding enthalpy [1]: -38.8 kcal/mol
Tm [2]: 57.2 °C

CGATCGAAAGATCG (((((....)))))
folding enthalpy [1]: -30.4 kcal/mol
Tm [2]: 59.9 °C

CGATCGGAAACGAAGTCG ((((((....)))..)))
folding enthalpy [1]: -11.7 kcal/mol
Tm [2]: 25.6 °C

CGATCGGAAACGACATCG ((((((....)))..)))
folding enthalpy [1]: -24 kcal/mol
Tm [2]: 32 °C

CGATCGGAAACGACTCG ((((((....))).)))
folding enthalpy [1]: -31 kcal/mol
Tm [2]: 40.7 °C

CGATCGGAAACGAGCTCG ((((((....)))..)))
folding enthalpy [1]: -11.5 kcal/mol
Tm [2]: 29.8 °C

CGATCGGAAACGATGTCG ((((((....)))..)))
folding enthalpy [1]: -13.6 kcal/mol
Tm [2]: 39.5 °C

CGATGCCGGAAACGGTCG (((..(((....))))))
folding enthalpy [1]: -10 kcal/mol
Tm [2]: 32.7 °C

CGATTCGGAAACGAGTCG (((.(((....))).)))
folding enthalpy [1]: -43.6 kcal/mol
Tm [2]: 50.8 °C

CGCAACGGAAACGTCGCG (((.(((....))).)))
folding enthalpy [1]: -42.6 kcal/mol
Tm [2]: 52.1 °C

CGCAACGGAAACGTGCG (((.(((....))))))
folding enthalpy [1]: -31.8 kcal/mol
Tm [2]: 56.5 °C

CGCAAGCGGAAACGCGCG (((..(((....))))))
folding enthalpy [1]: -22 kcal/mol
Tm [2]: 56.9 °C

CGCAATCGGAAACGAGCG (((..(((....))))))
folding enthalpy [1]: -25.4 kcal/mol
Tm [2]: 42.4 °C

CGCACACGGAAACGTGCG (((..(((....))))))
folding enthalpy [1]: -22 kcal/mol
Tm [2]: 52.9 °C

CGCACGGAAACGTTGGCG ((((((....)))..)))
folding enthalpy [1]: -37.8 kcal/mol
Tm [2]: 45.4 °C

CGCCAACGGAAACGTGCG (((..(((....))))))
folding enthalpy [1]: -26 kcal/mol
Tm [2]: 45.5 °C

CGCCAGCGGAAACGCGCG (((..(((....))))))
folding enthalpy [1]: -23.4 kcal/mol
Tm [2]: 50.6 °C

CGCCCCGGAAACGGAGCG (((.(((....))).)))
folding enthalpy [1]: -39.3 kcal/mol
Tm [2]: 56.5 °C

CGCCCCGGAAACGGTGCG (((.(((....))).)))
folding enthalpy [1]: -49.4 kcal/mol
Tm [2]: 53.9 °C

CGCCCGCGGAAACGCGCG (((..(((....))))))
folding enthalpy [1]: -8.68 kcal/mol
Tm [2]: 42.4 °C

CGCCGCCGGAAACGGGCG (((..(((....))))))
folding enthalpy [1]: -16.5 kcal/mol
Tm [2]: 51.9 °C

CGCCGCGGAAACGCTGCG (((.(((....))).)))
folding enthalpy [1]: -37.6 kcal/mol
Tm [2]: 57.6 °C

CGCCTCGGAAACGACGCG (((.(((....))).)))
folding enthalpy [1]: -33.9 kcal/mol
Tm [2]: 45.7 °C

CGCCTCGGAAACGATGCG (((.(((....))).)))
folding enthalpy [1]: -48 kcal/mol
Tm [2]: 49.9 °C

CGCCTTCGGAAACGAGCG (((..(((....))))))
folding enthalpy [1]: -13.6 kcal/mol
Tm [2]: 36.3 °C

CGCGACGGAAACGTGCG (((.(((....))))))
folding enthalpy [1]: -28.3 kcal/mol
Tm [2]: 55.3 °C

CGCGCGGAAACGCAAGCG ((((((....)))..)))
folding enthalpy [1]: -34 kcal/mol
Tm [2]: 56.8 °C

CGCGCGGAAACGCACGCG ((((((....)))..)))
folding enthalpy [1]: -22.1 kcal/mol
Tm [2]: 57.1 °C
